The values below come from ChEMBL document CHEMBL1143088, “Non-acidic pyrazole EP1 receptor antagonists with in vivo analgesic efficacy” (Bioorg Med Chem Lett, 2008).

In data set [1] the target is T1, Prostaglandin E2 receptor EP1 subtype (Homo sapiens, UniProt P34995).
T1 sequence (P34995 whole entry): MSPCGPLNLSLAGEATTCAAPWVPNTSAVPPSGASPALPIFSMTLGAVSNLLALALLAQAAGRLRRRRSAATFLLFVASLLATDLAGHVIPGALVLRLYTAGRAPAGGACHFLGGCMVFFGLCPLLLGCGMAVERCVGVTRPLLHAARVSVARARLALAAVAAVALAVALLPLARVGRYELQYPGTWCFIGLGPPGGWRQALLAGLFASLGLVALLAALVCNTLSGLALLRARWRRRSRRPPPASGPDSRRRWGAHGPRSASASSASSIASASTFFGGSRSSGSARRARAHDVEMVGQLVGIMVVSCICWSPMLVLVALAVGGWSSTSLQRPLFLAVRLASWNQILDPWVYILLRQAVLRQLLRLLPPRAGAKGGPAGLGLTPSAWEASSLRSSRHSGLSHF
The data set can be described thus: Displacement of [3H]PGE2 from human PGE2-EP1 receptor expressed in CHO-K1 cells. It counts as cell-based.

A short description of data set [2]: Distribution coefficient, logD at pH 7.4. The following applies: octanol/water. In kind it is physicochemical. The essentials:
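Distribution coefficient between n-octanol and water buffered to pH 7.4; log10 of ratio of equilibrium concentrations of all species.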

Data set [3] in a line: Clearance in blood in rat at 10 mL/h/kg, iv. In kind it is ADME, organism-based. The following applies: whole blood. The method, boiled down:
(§1)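 Male rats (n = 1 per compound) dosed iv at 10 mL/h/kg over 1 h via femoral vein cannula, target 1 mg free compound/kg, formulated at 0.1 mg/mL in 0.9% saline with 2% DMSO and 10–20% Kleptose (some with a molar equivalent NaOH), filtered before dosing.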

Data set [4] is described as follows: Volume of distribution at steady state in rat at 10 mL/h/kg, iv. In kind it is ADME, organism-based. The following applies: in vivo, read-out: Vdss. The method, boiled down: as §1
A short description of data set [5]: Half life in rat at 10 mL/h/kg, iv. The following applies: in vivo. In kind it is ADME, organism-based. The method, boiled down:
as §1

In data set [1], `Cc1cc(NC(=O)OCc2ccccn2)nn1Cc1cc(Cl)ccc1OCc1ccccc1` had an IC50 of 79.4 nM. The compound also returned a logD in data set [2] of 3.1. This compound also displayed a clearance in data set [3] of 98 mL/min/kg. In addition, in data set [4], the Vd turned out to be 3 L/kg.

Regarding `Cc1cc(C(=O)NCc2cccnc2)nn1Cc1cc(Cl)ccc1OCc1ccccc1`, the half-inhibitory concentration (IC50) in data set [1] is 50.1 nM. Moreover, the logD in data set [2] is > 3.7.

For `Cc1cc(C(=O)NCc2ccccn2)nn1Cc1cc(Cl)ccc1OCc1ccccc1`, in data set [1], the 50% inhibitory concentration (IC50) is 25.1 nM. Moreover, the logD in data set [2] was > 3.7. Also, the clearance in data set [3] amounted to 68 mL/min/kg. The Vd in data set [4] was determined as 3.6 L/kg. In data set [5], this compound showed a half-life of 1.3 h.

`Cc1cc(C(=O)Nc2cccc(F)c2)nn1Cc1cc(Cl)ccc1OCc1ccccc1` showed an IC50 in data set [1] of 200 nM. In data set [2], the pH-dependent lipophilicity (logD) was 2.8.

For the compound `Cc1cc(NC(=O)c2ccccc2)nn1Cc1cc(Cl)ccc1OCc1ccccc1`, the IC50 in data set [1] is 15.8 nM. Moreover, the logD in data set [2] was > 3.7. Further, the clearance in data set [3] was 50 mL/min/kg.

In the case of `Cc1cc(C(=O)NN2CCCCC2)nn1Cc1cc(Cl)ccc1OCC(C)C`, the IC50 in data set [1] was 200 nM. Moreover, the logD in data set [2] was 3.3.

As to `Cc1cc(NC(=O)OCC(C)C)nn1Cc1cc(Cl)ccc1OCc1ccccc1`, the IC50 in data set [1] was 25.1 nM. In data set [2], this compound showed a log distribution coefficient (logD) of 3.3. For the same compound, the clearance in data set [3] came out at 124 mL/min/kg. Moreover, the Vd in data set [4] worked out at 3.9 L/kg.

As to `Cc1cc(C(=O)Nc2ccc(F)cc2)nn1Cc1cc(Cl)ccc1OCc1ccccc1`, the IC50 in data set [1] was 79.4 nM. In data set [2], the logD turned out to be 3.

`Cc1cc(C(=O)NCc2ccncc2)nn1Cc1cc(Cl)ccc1OCc1ccccc1` had an IC50 in data set [1] of 79.4 nM. For the same compound, the logD in data set [2] was > 3.7.

Take `Cc1cc(C(N)=O)nn1Cc1cc(Cl)ccc1OCC(C)C`: in data set [1], the half-inhibitory concentration (IC50) is 126 nM. Further, the logD in data set [2] amounted to 3.1.

Turning to `Cc1cc(C(=O)O)nn1Cc1cc(Cl)ccc1OCc1ccccc1`, the half-inhibitory concentration (IC50) in data set [1] was 10 nM. Further, in data set [2], the logD amounted to 1.

As a reminder, the IC50 is the concentration needed to halve the response being measured. A high value points to lower potency. For orientation: logD means the decadic logarithm of the distribution of all forms, ionised or not, between an organic phase and buffer at a given pH. A higher logD goes with a more lipophilic compound. A word on the clearance: it is a measure of how efficiently the substance is removed, as volume per time. A word on the half-life: it is the time needed for the level to fall by half in the phase considered. Read a high half-life as slow decline.
